Compound activity from PubChem.
A selection: hits, their analogues and other compounds. The true share with any hit is near 1.8%.
MC4R barr agon = MC4R agonists recruiting beta-arrestin, primary screen, cell-based, luminescence, agonist arm of biased-ligand search; Melanocortin receptor 4 (Homo sapiens), P32245; U2OS MC4R beta-arrestin complementation; percent of melanotan II response, DMSO zero; activation, % at 8.9 µM; 360,000 compounds, 0.98% hits;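 active means activation above a per-plate cutoff, the mean activation of sample wells on that plate plus 3 SD, cut at about 8% in these data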
Target sequence (P32245 whole entry, looked up): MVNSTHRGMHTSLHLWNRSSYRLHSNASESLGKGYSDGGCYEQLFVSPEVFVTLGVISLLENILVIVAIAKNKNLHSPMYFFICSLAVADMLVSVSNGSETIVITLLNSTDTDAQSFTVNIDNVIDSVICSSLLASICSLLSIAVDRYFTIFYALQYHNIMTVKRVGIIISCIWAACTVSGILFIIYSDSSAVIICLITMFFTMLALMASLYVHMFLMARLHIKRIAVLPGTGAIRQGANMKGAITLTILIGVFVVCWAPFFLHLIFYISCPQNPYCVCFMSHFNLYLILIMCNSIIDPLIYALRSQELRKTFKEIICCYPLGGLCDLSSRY
MC4R antagonist = MC4R antagonists of cAMP signaling, primary screen, cell-based, TR-FRET, antagonist arm of biased-ligand search; MC4R-expressing cells, MTII-stimulated cAMP, LANCE TR-FRET; 360,000 compounds, 0.48% hits; Melanocortin receptor 4 (Homo sapiens), P32245; inhibition, % at 6.5 µM;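 active means inhibition above its plate's cutoff, the mean of tested wells on that plate plus 3 SD, cut at about 29% in these data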
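Test system: U2OS cells stably expressing human melanocortin 4 receptor (MC4R); also added: Melanotan II challenge; compound: 6.5 µM single dose; timing: 30-min compound preincubation, 1-h Melanotan II challenge, 1-h detection, room temperature; signal: Eu-cAMP/anti-cAMP TR-FRET, emission 671 nm; repeats: one well per compound, no replicates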
TLR4 MyD88 comp = inhibitors of TLR4-MyD88 association in cells, primary screen, cell-based, HeLa CL3-4, BLA complementation, FRET ratio; Toll-like receptor 4 (Homo sapiens) + Myeloid differentiation primary response protein …; HeLa CL3-4 TLR4/MyD88 BLA complementation; inhibition, % at 8.4 µM; 200,000 compounds, 0.18% hits; in the data active means inhibition above about 25%
NOD2 RIPK2 PPI = NOD2-RIPK2 binding disruptors in cells, primary screen, fluorescence, CHO cells, BLA complementation. Receptor-interacting serine/threonine-protein kinase 2 (Homo sapiens), O43353. CCF4 ratio. inhibition, % at 4.98 µM. 360,000 compounds, 0.38% hits. AID 624267, 2012; in the data active means inhibition above about 21%
TLR9-MyD88 block = inhibitors of TLR9-MyD88 association in cells, primary screen, cell-based, CHO, BLA complementation, fluorescence | inhibition, % at 4.98 µM | AID 504734, 2011 | 340,000 compounds, 0.21% hits | Toll-like receptor 9 (Homo sapiens) + Myeloid differentiation primary response protein … | CCF4 FRET ratio;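 active means inhibition above the mean over all tested compounds plus 3 SD, cut at about 21% in these data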
TLR9-MyD88 cf = TLR9-MyD88 association inhibitors, retest, confirmation, cell-based, CHO, BLA complementation, fluorescence, triplicate; AID 540250, 2011; 680 compounds, 51% hits; shares compounds with TLR9-MyD88 block; inhibition, % at 4.98 µM; CCF4 FRET ratio;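 active means mean inhibition across three repeats above about 21% taken from the earlier screen, limit read from the data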;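 further: blue over green emission ratio reports constitutive TLR9 MyD88 association via BLA complementation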
BLA nonselective = beta-lactamase reporter inhibitors in CHO cells, artefact control for TLR9-MyD88 binding inhibitor project, cell-based, fluorescence; shares compounds with TLR9-MyD88 block; CHO-BLA cells, CCF4 FRET ratio, BLA reporter; inhibition, % at 4.98 µM; 680 compounds, 7% hits;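 active means mean inhibition above a 50% cutoff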;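 further: counterscreen of TLR9-MyD88 hits on CMV-driven BLA in CHO-K1 cells; higher means less blue over green ratio so more BLA blockade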
TLR9 CHO cytotox = CHO cell viability loss – luminescence, single concentration, cytotoxicity control for TLR9-MyD88 binding inhibitor project | shares compounds with TLR9-MyD88 block | TLR9-MyD88 CHO cells cytotoxicity | inhibition, % at 4.98 µM | 680 compounds, 39% hits | AID 588336, 2011; in the data active means inhibition above about 11%
Hits are given with their value; i = inactive; nt = not tested or not shown.

SMILES	MC4R barr agon	MC4R antagonist	TLR4 MyD88 comp	NOD2 RIPK2 PPI	TLR9-MyD88 block	TLR9-MyD88 cf	BLA nonselective	TLR9 CHO cytotox
O=C1C=CC(=C(c2ccc(O)cc2)c2ccc(O)cc2)C=C1	i	i	nt	i	i	nt	nt	nt
COc1cc(CNCCc2ccc(S(N)(=O)=O)cc2)ccc1OCc1ccc(Cl)cc1	i	i	i	i	i	nt	nt	nt
COc1cccc(C2C=C(c3ccc(Br)s3)Nc3ncnn32)c1OC (centres undefined)	i	i	i	31	27	i	i	i
CCCCNC(=O)CCC(=O)N1CCN(C(c2ccccc2)c2ccccc2)CC1	i	i	nt	i	i	nt	nt	nt
Cc1noc(C)c1S(=O)(=O)NC(=O)C1(C)CCN1C(=O)c1ccccc1CCc1ccccc1 (centres undefined)	i	i	nt	i	nt	nt	nt	nt
CC(Sc1nnc(NC2CC2)s1)C(=O)Nc1ccc(N2CCOCC2)cc1 (centres undefined)	i	i	nt	i	i	nt	nt	nt
O=C(NCc1cccc(F)c1)c1cccc2c1C(=O)c1ccc(N3CCC(Cc4ccccc4)CC3)cc1S2(=O)=O	i	i	nt	21	50	44	i	i
CCOC(=O)COc1ccc2c(C#N)c3ccccn3c2c1	i	i	i	i	26	i	i	i
O=C(NCc1ccco1)c1cccc2c1C(=O)c1ccc(N3CCC(Cc4ccccc4)CC3)cc1S2(=O)=O	i	i	nt	32	27	37	i	i
NNC(=O)c1oc2nc(-c3cccs3)cc(-c3ccco3)c2c1N	i	i	nt	i	22	i	i	i
O=C(NCc1cccc(C(F)(F)F)c1)c1cccc2c1C(=O)c1ccc(N3CCC(Cc4ccccc4)CC3)cc1S2(=O)=O	i	i	nt	i	31	45	i	i
O=C1N=c2ccccc2=C1c1sc(Nc2cccc(O)c2)nc1O	i	i	nt	i	i	nt	nt	nt
COC(=O)c1ccc(Cn2c(O)c(N=O)c3ccccc32)o1	i	i	i	i	26	i	i	i
CC(=O)Oc1ccc(N2C(=O)c3cccc4c([N+](=O)[O-])ccc(c34)C2=O)cc1	i	i	nt	i	23	32	i	85
O=C(NCc1ccco1)c1cccc2c1C(=O)c1ccc(/C=C/c3ccccc3)cc1S2(=O)=O	i	i	nt	i	30	47	52	12
N#Cc1ccc(-c2cccs2)nc1SCc1cccnc1	i	i	nt	i	nt	nt	nt	nt
OCCN1CCN(CC(O)COc2ccc(C34CC5CC(CC(C5)C3)C4)cc2)CC1 (centres undefined)	i	i	i	i	22	i	i	40
CS(=O)(=O)c1cnc(-c2cccnc2)nc1N	i	i	i	i	22	i	i	i
CCOC(=O)CNc1c(-c2ccc(F)cc2)nc2cnccn12	i	i	i	i	24	i	i	i
CCn1c(/C=C/c2cc[n+](C)cc2)nc2ccccc21	i	i	nt	i	24	i	i	i
CCCCCn1nc(C(=O)N2CCc3ccccc32)c2ccccc2c1=O	i	i	nt	i	i	nt	nt	nt
O=C(CCc1nc2ccccc2c(=O)[nH]1)Nc1nnc(SCc2ccccc2)s1	i	i	nt	i	i	nt	nt	nt
CC(C)c1cccc(-c2ccc3c(c2)S(=O)(=O)c2cccc(C(=O)NCc4ccccc4)c2C3=O)c1	i	i	nt	i	i	nt	nt	nt
